This is an account of results in ChEMBL document CHEMBL1138564, “Microwave-induced synthesis and anti-microbial activities of 7,10,11,12-tetrahydrobenzo[c]acridin-8(9H)-one derivatives” (2009).

One test deals with Bacillus cereus. Nature of the test: Antimicrobial activity against Bacillus cereus NCIM 2155 at 5 ug/disk after 24 hrs by disk diffusion method. The test is classed as functional. Conditions: NCIM 2155, 24 h, read-out: DIZ. In short, it runs like this: (§1)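 Disc diffusion on Mueller–Hinton agar. 100 µl of bacterial suspension at 10⁸ CFU/ml is spread on the plate. Discs carry test compounds at two loadings, dissolved in DMSO; DMSO alone serves as negative control. Ofloxacin disc is the positive reference. Plates are incubated at 37 °C for 24 h, and the inhibition zone diameter is measured.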

In another test the test system is Proteus vulgaris. Kind of test: Antimicrobial activity against Proteus vulgaris NCIM 2027 at 5 ug/disk after 24 hrs by disk diffusion method. Format: functional. Conditions: NCIM 2027, 24 h, read-out: DIZ. In short, it runs like this:
as §1

A further test deals with Aliivibrio fischeri. Nature of the test: Antimicrobial activity against Vibrio fischeri NCIM 2154 at 5 ug/disk after 24 hrs by disk diffusion method. Format: functional. Conditions: NCIM 2154, 24 h, read-out: DIZ. In short, it runs like this: (§2)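 Reference disc of ofloxacin at 5 µg/disc, used to check the sensitivity of each bacterial strain. 100 µl of inoculum at 10⁸ CFU/ml was spread on Mueller–Hinton agar and incubated at 37 °C for 24 h. The read-out was inhibition zone diameter.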
(In agar diffusion tests the substance spreads into inoculated agar from a disc or well.)

The subject of the next test is Staphylococcus. Nature of the test: Antimicrobial activity against Staphylococcus albus NCIM 2178 at 5 ug/disk after 24 hrs by disk diffusion method. Format: functional. As to conditions: NCIM 2178, 24 h, read-out: DIZ. In short, it runs like this:
as §2

The next test concerns Salmonella typhimurium. Nature of the test: Antimicrobial activity against Salmonella Typhimurium NCIM 2501 at 5 ug/disk after 24 hrs by disk diffusion method. Format: functional, Salmonella enterica subsp. enterica serovar Typhimurium. As to conditions: Salmonella enterica, NCIM 2501, 24 h; read-out: DIZ. In short, it runs like this: as §2
A further test deals with Escherichia coli. Kind of test: Antimicrobial activity against Escherichia coli NCIM 2065 at 5 ug/disk after 24 hrs by disk diffusion method. Format: functional. As to conditions: NCIM 2065, 24 h, read-out: DIZ. In short, it runs like this: as §1
The test system of a further test is Klebsiella aerogenes. Nature of the test: Antimicrobial activity against Klebsiella aerogenes NCIM 2239 at 5 ug/disk after 24 hrs by disk diffusion method. The test is classed as functional. As to conditions: NCIM 2239, 24 h, read-out: DIZ. In short, it runs like this:
as §1

For another test, the system named is Bacillus subtilis. Nature of the test: Antimicrobial activity against Bacillus subtilis NCIM 2063 at 5 ug/disk after 24 hrs by disk diffusion method. The test is classed as functional. Conditions: NCIM 2063, 24 h, read-out: DIZ. In short, it runs like this:
as §1

A further test deals with Pseudomonas aeruginosa. Kind of test: Antimicrobial activity against Pseudomonas aeruginosa NCIM 2200 at 5 ug/disk after 24 hrs by disk diffusion method. Conditions: NCIM 2200, 24 h, read-out: DIZ. The test is classed as functional. In short, it runs like this:
as §2

Test [1] concerns Rhodococcus corynebacterioides. Nature of the test: Antimicrobial activity against Corynebacterium rubrum NCIM 2252 at 5 ug/disk after 24 hrs by disk diffusion method. The test is classed as functional. As to conditions: Rhodococcoides corynebacterioides, NCIM 2252, 24 h; read-out: DIZ. In short, it runs like this: as §1

In the case of `CC1COc2c(N3CCN(C)CC3)c(F)cc3c(=O)c(C(=O)O)cn1c23` (stereo not given) [OFLOXACIN], the zone of inhibition at 5 µg/disc in the test with Bacillus cereus is 19 mm; in the test on Proteus vulgaris, 19 mm; in the test with Aliivibrio fischeri, 27 mm; in the test on Staphylococcus, 21 mm; in the test with Salmonella typhimurium, 21 mm; in the test on Escherichia coli, 23 mm. Moreover, the zone of inhibition at 5 µg/disc is 24 mm in the test on Klebsiella aerogenes, 24 mm in the test with Bacillus subtilis, 22 mm in the test with Pseudomonas aeruginosa and 25 mm in test [1].
